In ChEMBL document CHEMBL1141075, “4-Oxo-4,7-dihydrothieno[2,3-b]pyridines as non-nucleoside inhibitors of human cytomegalovirus and related herpesvirus polymerases” (J Med Chem, 2005):

Experiments:
[1] = test system: HFF; experiment: Antiviral activity against human cytomegalovirus (Davis strain) grown on human foreskin fibroblast cells determined by reduction in plaque formation upon incubation at 37 degrees C with the compound dissolved in DMSO; assay type: functional, cell-based
[2] = Toxicity on uninfected African green monkey kidney cells determined in microscopic evaluation and quantitative neutral red dye uptake assay; assay type: cell-based; conditions: chlorocebus sabaeus, uninfected African green monkey kidney (Vero) cells
In short: (§1)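 Uninfected cells were seeded as subconfluent monolayers and exposed to compound for 3 days. Viability was judged both by microscopic inspection and by quantitative neutral red dye uptake, giving CC50.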

[3] = target: T1, DNA polymerase catalytic subunit (Herpes simplex virus (type 1 / strain 17), UniProt P04293); experiment: Inhibition of herpes simplex virus type 1 DNA polymerase (95 uL) activity in a solution containing […] HEPES (pH 7.5), incubation for 12 minutes at 26 degrees C; design: species or system Human alphaherpesvirus 1
T1 sequence (P04293 whole entry): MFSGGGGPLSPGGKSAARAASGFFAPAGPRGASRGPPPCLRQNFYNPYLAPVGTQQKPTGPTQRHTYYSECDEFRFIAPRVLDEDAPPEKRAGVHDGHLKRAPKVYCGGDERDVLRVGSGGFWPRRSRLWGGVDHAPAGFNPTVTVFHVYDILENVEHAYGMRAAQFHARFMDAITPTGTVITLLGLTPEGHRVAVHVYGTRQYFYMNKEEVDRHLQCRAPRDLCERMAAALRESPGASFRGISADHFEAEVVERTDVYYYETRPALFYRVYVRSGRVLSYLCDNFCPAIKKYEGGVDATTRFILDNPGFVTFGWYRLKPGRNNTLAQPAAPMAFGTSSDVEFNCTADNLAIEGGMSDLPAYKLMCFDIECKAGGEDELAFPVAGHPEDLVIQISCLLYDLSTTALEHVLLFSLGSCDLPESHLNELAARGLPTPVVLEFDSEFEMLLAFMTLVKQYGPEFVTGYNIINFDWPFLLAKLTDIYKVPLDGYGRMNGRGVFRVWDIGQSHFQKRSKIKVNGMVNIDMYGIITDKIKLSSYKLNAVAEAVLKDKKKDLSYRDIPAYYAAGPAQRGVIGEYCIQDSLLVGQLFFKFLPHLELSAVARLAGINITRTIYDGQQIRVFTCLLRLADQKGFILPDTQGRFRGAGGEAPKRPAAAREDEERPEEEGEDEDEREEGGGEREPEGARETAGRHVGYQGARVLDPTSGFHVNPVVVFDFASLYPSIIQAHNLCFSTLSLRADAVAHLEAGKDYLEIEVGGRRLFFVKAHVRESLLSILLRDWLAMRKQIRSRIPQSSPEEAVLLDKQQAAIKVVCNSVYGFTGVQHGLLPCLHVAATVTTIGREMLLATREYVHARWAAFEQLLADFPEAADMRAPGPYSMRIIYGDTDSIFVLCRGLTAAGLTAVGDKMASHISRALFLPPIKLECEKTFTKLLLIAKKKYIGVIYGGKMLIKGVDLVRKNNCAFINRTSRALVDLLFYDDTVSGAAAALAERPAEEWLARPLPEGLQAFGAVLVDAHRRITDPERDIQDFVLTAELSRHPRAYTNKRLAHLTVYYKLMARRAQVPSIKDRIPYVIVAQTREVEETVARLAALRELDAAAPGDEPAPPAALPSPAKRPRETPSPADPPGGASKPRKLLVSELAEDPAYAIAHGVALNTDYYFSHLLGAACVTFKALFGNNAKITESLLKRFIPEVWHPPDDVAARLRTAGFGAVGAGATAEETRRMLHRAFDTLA

[4] = target: T2, DNA polymerase alpha catalytic subunit (Homo sapiens, UniProt P09884); experiment: Inhibition of human alpha DNA polymerase (95 uL) activity in a solution containg […] HEPES (pH 7.5) upon incubation for 12 minutes at 26 degrees C with the compound dissolved in DMSO
T2 sequence (P09884 whole entry): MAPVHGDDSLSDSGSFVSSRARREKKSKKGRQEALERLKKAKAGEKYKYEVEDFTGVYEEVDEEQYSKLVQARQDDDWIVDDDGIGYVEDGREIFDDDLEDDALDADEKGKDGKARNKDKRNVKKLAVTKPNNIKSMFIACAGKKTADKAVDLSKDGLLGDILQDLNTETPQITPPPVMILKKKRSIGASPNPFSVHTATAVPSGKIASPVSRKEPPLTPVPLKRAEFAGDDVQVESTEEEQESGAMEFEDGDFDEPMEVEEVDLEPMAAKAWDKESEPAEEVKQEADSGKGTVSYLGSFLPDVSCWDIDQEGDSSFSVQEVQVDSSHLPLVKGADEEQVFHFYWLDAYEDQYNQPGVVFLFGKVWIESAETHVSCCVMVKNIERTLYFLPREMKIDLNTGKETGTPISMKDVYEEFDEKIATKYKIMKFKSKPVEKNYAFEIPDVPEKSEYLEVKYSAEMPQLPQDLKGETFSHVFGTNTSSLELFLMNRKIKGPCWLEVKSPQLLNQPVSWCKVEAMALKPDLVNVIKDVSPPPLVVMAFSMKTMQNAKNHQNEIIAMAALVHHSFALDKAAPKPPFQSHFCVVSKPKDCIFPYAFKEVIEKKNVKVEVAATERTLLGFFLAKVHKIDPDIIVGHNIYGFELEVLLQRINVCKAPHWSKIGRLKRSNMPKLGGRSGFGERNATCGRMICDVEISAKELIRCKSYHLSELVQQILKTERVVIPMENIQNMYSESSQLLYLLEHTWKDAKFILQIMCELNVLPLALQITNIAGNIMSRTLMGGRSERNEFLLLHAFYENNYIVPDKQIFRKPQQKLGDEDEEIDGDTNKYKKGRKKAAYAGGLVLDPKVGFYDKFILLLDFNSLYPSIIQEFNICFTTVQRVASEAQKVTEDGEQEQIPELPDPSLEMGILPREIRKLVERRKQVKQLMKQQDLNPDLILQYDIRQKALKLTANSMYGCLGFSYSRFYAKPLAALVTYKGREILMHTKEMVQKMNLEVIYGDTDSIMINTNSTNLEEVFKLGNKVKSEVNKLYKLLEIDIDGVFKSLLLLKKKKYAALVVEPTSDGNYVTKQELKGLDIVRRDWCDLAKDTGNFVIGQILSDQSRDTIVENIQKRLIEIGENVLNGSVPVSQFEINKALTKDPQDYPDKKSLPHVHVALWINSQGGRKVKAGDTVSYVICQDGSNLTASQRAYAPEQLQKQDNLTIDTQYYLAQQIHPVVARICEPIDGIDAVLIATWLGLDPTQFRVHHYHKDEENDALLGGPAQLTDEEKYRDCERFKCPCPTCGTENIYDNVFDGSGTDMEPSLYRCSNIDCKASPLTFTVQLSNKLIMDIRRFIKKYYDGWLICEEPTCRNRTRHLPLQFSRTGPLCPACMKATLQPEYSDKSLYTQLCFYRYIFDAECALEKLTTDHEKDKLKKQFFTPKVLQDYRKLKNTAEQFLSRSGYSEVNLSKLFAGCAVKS

[5] = Toxicity on uninfected human foreskin fibroblast cells determined in microscopic evaluation and quantitative neutral red dye uptake assay; assay type: cell-based; conditions: uninfected human foreskin fibroblast (HFF) cells; in short: as §1
[6] = test system: Vero; experiment: Antiviral activity against herpes simplex virus type 1 (KOS strain) grown on human foreskin fibroblast cells determined by vedduction in plaque formation upon incubation at 37 degrees C with the compound dissolved in DMSO until plaque were formed; assay type: functional, cell-based
In short: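 HSV-1 KOS, about 50 PFU per well, was adsorbed for 1 h at 37 °C. The inoculum was then replaced with drug dilutions from 200-fold DMSO stocks in DMEM containing 10% FBS and 0.8% carboxymethyl cellulose. Cultures were kept at 37 °C until plaques appeared. Plaques were counted microscopically or by crystal violet staining (0.1% in 20% ethanol). IC50 came from linear regression of % inhibition relative to the uninhibited control.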

[7] = test system: HFF; experiment: Antiviral activity against Varicella-Zoster virus (Webster strain) grown on human foreskin fibroblast cells determined by vedduction in plaque formation upon incubation at 37 degrees C with the compound dissolved in DMSO until plaque were formed; assay type: functional, cell-based
In short: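 Monolayers of human foreskin fibroblasts were infected with about 50 PFU per well for 1 h at 37 °C. The inoculum was then replaced with DMEM containing 10% FBS, 0.8% carboxymethyl cellulose and diluted compound from 200-fold DMSO stocks. Plates were incubated at 37 °C until plaques formed. Plaques were counted microscopically or after 0.1% crystal violet staining. IC50 came from linear regression of % inhibition versus untreated controls.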

[8] = test system: Vero; experiment: cells; conditions: Chlorocebus sabaeus, 1 h
[9] = test system: Vero; experiment: cells; conditions: Chlorocebus sabaeus, 1 h; remark: listed apart in the source
[10] = test system: Vero; experiment: cells; conditions: Chlorocebus sabaeus, 1 h; remark: listed apart in the source
[11] = test system: Vero; experiment: cells; conditions: Chlorocebus sabaeus, 1 h; remark: listed apart in the source
[12] = test system: Vero; experiment: cells; conditions: Chlorocebus sabaeus, 1 h; remark: listed apart in the source
[13] = test system: Vero; experiment: cells; conditions: Chlorocebus sabaeus, 1 h; remark: listed apart in the source
[14] = test system: Vero; experiment: cells; conditions: Chlorocebus sabaeus, 1 h; remark: listed apart in the source
[15] = test system: Vero; experiment: cells; conditions: Chlorocebus sabaeus, 1 h; remark: listed apart in the source
[16] = test system: Vero; experiment: cells; conditions: Chlorocebus sabaeus, 1 h; remark: listed apart in the source
[17] = target: T3, DNA polymerase delta catalytic subunit (Homo sapiens, UniProt P28340); experiment: Inhibition of human delta DNA polymerase (95 uL) activity in a solution containg […] HEPES (pH 7.5) upon incubation for 12 minutes at 26 degrees C with the compound dissolved in DMSO
T3 sequence (P28340 whole entry): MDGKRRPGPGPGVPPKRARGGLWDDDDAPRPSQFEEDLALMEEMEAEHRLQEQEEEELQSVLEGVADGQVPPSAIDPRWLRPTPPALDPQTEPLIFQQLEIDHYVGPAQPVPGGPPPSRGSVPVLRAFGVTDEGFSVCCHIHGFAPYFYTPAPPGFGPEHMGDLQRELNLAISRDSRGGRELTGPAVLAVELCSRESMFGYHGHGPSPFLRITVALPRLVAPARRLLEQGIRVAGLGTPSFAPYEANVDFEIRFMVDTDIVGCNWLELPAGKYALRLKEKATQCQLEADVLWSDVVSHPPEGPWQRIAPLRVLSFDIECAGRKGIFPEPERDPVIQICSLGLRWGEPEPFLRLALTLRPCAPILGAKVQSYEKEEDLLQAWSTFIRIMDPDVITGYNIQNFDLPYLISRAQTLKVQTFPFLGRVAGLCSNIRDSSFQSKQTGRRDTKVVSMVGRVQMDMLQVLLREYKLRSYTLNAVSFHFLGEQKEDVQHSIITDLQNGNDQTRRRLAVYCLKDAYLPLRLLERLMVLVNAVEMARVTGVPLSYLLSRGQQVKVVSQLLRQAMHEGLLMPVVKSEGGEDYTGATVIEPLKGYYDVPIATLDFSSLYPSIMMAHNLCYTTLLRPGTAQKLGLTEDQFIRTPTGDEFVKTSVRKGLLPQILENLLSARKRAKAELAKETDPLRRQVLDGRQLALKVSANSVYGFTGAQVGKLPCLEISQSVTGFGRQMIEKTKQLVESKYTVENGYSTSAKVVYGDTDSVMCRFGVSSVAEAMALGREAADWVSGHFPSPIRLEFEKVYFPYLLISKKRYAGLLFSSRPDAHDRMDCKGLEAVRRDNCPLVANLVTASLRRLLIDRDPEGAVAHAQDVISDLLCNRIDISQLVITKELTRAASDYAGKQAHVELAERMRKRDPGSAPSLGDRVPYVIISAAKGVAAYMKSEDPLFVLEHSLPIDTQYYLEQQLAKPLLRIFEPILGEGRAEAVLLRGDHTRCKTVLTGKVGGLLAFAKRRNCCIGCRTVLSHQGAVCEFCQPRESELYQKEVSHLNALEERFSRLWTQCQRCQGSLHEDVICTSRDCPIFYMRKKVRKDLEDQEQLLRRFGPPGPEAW

[18] = test system: HFF; experiment: Antiviral activity against human cytomegalovirus Ad169 (WT) plaque forming unit grown on Human foreskin fibroblast cells upon incubation for 1 hour at 37 degrees C with compound dissolved in DMSO; assay type: functional, cell-based
In short: (§2)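 Plaque reduction: about 50 PFU added per well of a 24-well dish of the appropriate cells, 1 h at 37 °C, then the inoculum was replaced by drug-containing DMEM with 10% FBS and 0.8% carboxymethyl cellulose. DMSO stocks were 200-fold. Plates were held at 37 °C until plaques formed. Plaques were counted microscopically or after crystal violet stain. Percent inhibition was taken against the uninhibited control, with IC50 by linear regression.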

[19] = test system: HFF; experiment: Antiviral activity against human cytomegalovirus Ad169 (V823A) plaque forming unit grown on Human foreskin fibroblast cells upon incubation for 1 hour at 37 degrees C with compound dissolved in DMSO; assay type: functional, cell-based; in short: as §2

Structure (SMILES): Cn1cc(C(=O)NCc2ccc(Cl)cc2)c(=O)c2cc(CCCO)sc21
- IC50 [1]: 0.6 µM
- CC50 [2]: > 100 µM
- IC50 [3]: 0.5 µM
- IC50 [4]: > 40 µM
- CC50 [5]: > 100 µM
- IC50 [6]: 3 µM
- IC50 [7]: 0.09 µM

Structure (SMILES): Nc1nc2c(ncn2COCCO)c(=O)[nH]1 [ACYCLOVIR]
- IC50 [8]: 5.4 µM
- IC50 [9]: 3.5 µM
- CC50 [2]: > 100 µM
- IC50 [10]: 4.4 µM
- IC50 [11]: 2.8 µM
- IC50 [12]: > 10 µM
- IC50 [13]: 2.4 µM
- CC50 [5]: > 100 µM
- IC50 [14]: > 10 µM
- IC50 [15]: > 10 µM
- IC50 [16]: > 10 µM

Structure (SMILES): C[C@@]1(CO)[C@H](O)CC[C@@]2(C)[C@H]1CC[C@H]1C[C@@H]3C[C@@]12CC[C@]3(O)CO [APHIDICOLIN]
- IC50 [17]: > 40 µM

Structure (SMILES): O=C(O)P(=O)(O)O [FOSCARNET]
- IC50 [4]: > 20 µM
- IC50 [17]: > 20 µM

Structure (SMILES): Nc1nc2c(ncn2COC(CO)CO)c(=O)[nH]1 [GANCICLOVIR]
- CC50 [2]: > 100 µM
- IC50 [18]: 0.8 µM
- IC50 [19]: 0.8 µM
- CC50 [5]: > 100 µM

Structure (SMILES): Cc1cn([C@H]2C[C@H](N=[N+]=[N-])[C@@H](CO[P@](=O)(O)O[P@](=O)(O)OP(=O)(O)O)O2)c(=O)[nH]c1=O [ZIDOVUDINE TRIPHOSPHATE]
- IC50 [4]: 13.4 µM
